Eleven molecules from PMC9165018 (Journal of medicinal chemistry, 2022) can be followed below.

The nature of data set [1]: Microsomal stability test, human liver microsome. The class given is in vitro ADME. To be noted: human liver microsomes. The method, boiled down: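 Human liver microsomes (10 µL at 20 mg/mL) were combined with 330 µL 0.1 M phosphate buffer (3.3 mM MgCl2) and 40 µL of 10 µM test compound, with NADPH in the same buffer. Verapamil was the positive control.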
Data set [2] can be described thus: Microsomal stability test, mouse liver microsome. The class given is in vitro ADME. To be noted: MLM and HLM t1/2, vs compound 1. In general terms: Microsomes from liver hold many membrane-bound enzymes, among them those of drug oxidation.
For data set [3], the system named is MIA PaCa-2 cells. Kind of data set: 7-day MTT growth inhibition assay, MIA PaCa-2. It counts as cell-based. To be noted: for IC50: Homo sapiens, MIA PaCa-2, 168 h; for activity (cytotoxicity in pancreatic cancer cells): 7-day MTT assay. Summed up: (§1)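 Cells were seeded in glucose-containing medium (MIA PaCa-2 200 cells/well; BxPC-3 300 cells/well), incubated overnight at 37 °C, 5% CO2, then exposed to test compound or DMSO for 7 days. MTT (3 mg/mL solution) was added for 4 h, formazan dissolved in DMSO, and A570 read. Inhibition = [1 − (At−Ab)/(Ac−Ab)] × 100. IC50 came from nonlinear regression; at least three independent runs.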
(Formazan colour is commonly taken as a measure of viable cells.)

The test system of data set [4] is MIA PaCa-2 cells. Kind of data set: 3-day MTT assay in glucose- or galactose-containing medium. The class given is cell-based. Summed up:
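MIA PaCa-2 cells were treated with test compound for 3 days in glucose-containing medium. MTT (3 mg/mL solution) was added for 4 h at 37 °C. Supernatant was removed, formazan was dissolved in DMSO, and absorbance was read at 570 nm. IC50 came from nonlinear regression of log concentration–response curves. Experiments were run at least three times.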

In data set [5] the test system is OXPHOS Complex I. Briefly: NAD+/NADH ratio. The class given is cell-based. Conditions: MIA PaCa-2 cells, NAD/NADH-Glo Assay, 2 days treatment. The method, boiled down: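 MIA PaCa-2 cells (5 × 10^3/well) were treated the next day for 48 h with test compound in RPMI 1640 + 10% FBS. Cells were PBS-washed and lysed in bicarbonate base buffer with 1% DTAB. For NAD+, lysate was acid-treated (0.4 N HCl); for NADH, lysate was heated directly; both at 60 °C for 15 min, then neutralised with Trizma. After 30 min with Glo detection reagent, luminescence was read. IC50 of the NAD+/NADH ratio came from nonlinear regression.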

The subject of data set [6] is BxPC-3 cells. Kind of data set: 7-day MTT growth inhibition assay, BxPC-3. The class given is cell-based. Conditions: Homo sapiens, BXPC-3, 168 h, read-out: IC50 in BxPC-3 cells. The method, boiled down: as §1
Data set [7] can be described thus: Pharmacokinetics in CD-1 mice. To be noted: plasma. It counts as in vivo. Summed up: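 CD-1 mice received test compound at 2 mg/kg i.v. or 10 mg/kg p.o., and plasma concentration–time profiles were measured. Parameters came from non-compartmental analysis: AUC(0-tldc) to last detectable concentration and AUC(0-inf) extrapolated to infinity. Terminal half-life used ≥3 terminal-phase points. Bioavailability = (AUCpo × Dose_iv)/(AUCiv × Dose_po) × 100%.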

Data set [8] deals with Pan02 cells. Briefly: Pan02 syngeneic pancreatic cancer model efficacy study. It counts as in vivo. To be noted: for tumor growth inhibition: Pan02 syngeneic model. Summed up:
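Female C57BL/6 mice, 6-10 weeks old, received 5×10^6 Pan02 cells s.c. in the right flank and were randomized (n = 5/group) at ~100 mm3. Dosing was daily for 28 days in 10% DMSO/50% PG/40% saline, or 10% DMSO/60% PG/30% saline for the 15 mg/kg dose. Tumours were measured by caliper twice weekly, V = (length × width²)/2. Body weight was recorded before dosing, then twice weekly.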

[9] abbreviates: read-out: IC50 in MIA PaCa-2 cells.

Values joined by “and” are separate entries in the source; they are usually repeats but may differ in a detail not shown here. Equal entries are not always repeated. “Also recorded” adds a separate entry of the source. Where two headings read alike, the source gives them in different places. Some results are limits rather than exact numbers.

Take `CCOC(=O)[C@@H]1CCCN(S(=O)(=O)c2ccc(S(=O)(=O)N(CC)CC)cc2)C1` [Compound 1]: the “HLM t1/2 (human liver microsome half life)” value in data set [1] worked out at 0.6 min.
In the case of `CCN(CC)S(=O)(=O)c1ccc(S(=O)(=O)N2CCC[C@@H](C(=O)NC3COC3)C2)cc1` [Compound 2], in data set [2], the “improvement of microsomal stability over compound 1” value is recorded as “more than 30 fold”.
In the case of `CCN(CC)S(=O)(=O)c1ccc(S(=O)(=O)N2CCC[C@@H](C(=O)N3CCC(OC)CC3)C2)cc1` [Compound 12, (R)-N,N-Diethyl-4-((3-(4-methoxypiperidine-1-carbonyl)piperidin-1-yl)sulfonyl)benzenesulfonamide], in data set [3] (vs compound 11), the “improvement in MIA PaCa-2 cell growth inhibition” value amounted to 2 fold. The “activity in glucose-containing medium” value in data set [4] is “inactive”.
Consider `CCN(CC)S(=O)(=O)c1ccc(S(=O)(=O)N2CCC[C@@H](C(=O)N3CCC(F)(F)CC3)C2)cc1` [Compound 16, (R)-4-((3-(4,4-Difluoropiperidine-1-carbonyl)piperidin-1-yl)sulfonyl)-N,N-diethylbenzenesulfonamide], for which, in data set [5], the “NAD+/NADH ratio (IC50, nM) Glucose medium” value (shortened to “NAD+/NADH ratio”) worked out at 23 ± 18.1 nM.
Turning to `CN(C)S(=O)(=O)c1ccc(S(=O)(=O)N2CCC[C@@H](C(=O)N3CCC(F)(F)CC3)C2)cc1` [Compound 20, (R)-4-((3-(4,4-Difluoropiperidine-1-carbonyl)piperidin-1-yl)sulfonyl)-N,N-dimethylbenzenesulfonamide], the IC50 in data set [3] (read-out: MIA PaCa-2 IC50) is 118 ± 44 nM. In addition, the “NAD+/NADH ratio” value in data set [5] stood at 34 ± 15 nM.
As for `O=C([C@@H]1CCCN(S(=O)(=O)c2ccc(S(=O)(=O)N3CC[C@@H](O)C3)cc2)C1)N1CCC(F)(F)CC1` [Compound 21, (4,4-Difluoropiperidin-1-yl)((R)-1-((4-(((R)-3-hydroxypyrrolidin-1-yl)sulfonyl)phenyl)sulfonyl)piperidin-3-yl)methanone], the “NAD+/NADH ratio” value in data set [5] was determined as 67.5 ± 18.8 nM.
With `CC(C)S(=O)(=O)c1ccc(S(=O)(=O)N2CCC[C@@H](C(=O)N3CCC(F)(F)CC3)C2)cc1` [Compound 23, (R)-(4,4-Difluoropiperidin-1-yl)(1-((4-(isopropylsulfonyl)phenyl)sulfonyl)piperidin-3-yl)methanone], the values for the IC50 in data set [3] (setting [9]) and in data set [6] were about 10 nM and under 100 nM, respectively. For the same molecule, the “NAD+/NADH ratio” value in data set [5] was 3.6 nM and 3.6 ± 3.2 nM. Also, the “AUC(0-inf)” value in data set [7] (IV 2 mg/kg) was 657.0 nM:h; in data set [7] (PO 10 mg/kg), 417.1 nM:h. The “AUC(0-tldc)” value in data set [7] (IV 2 mg/kg) is 650.0 nM:h; in data set [7] (PO 10 mg/kg), 368.1 nM:h. Moreover, the tolerability result in data set [8] (Pan02 model, once daily for 28 days, 20 7.5 mg/kg i.p., 21 15 mg/kg i.p., 27 2.5 mg/kg i.p., 23 10 mg/kg p.o.) was “well tolerated”. Moreover, in data set [8] (10 mg/kg p.o. once daily for 28 days, 10 mg/kg), the tumor growth inhibition result is given as “significant tumor growth inhibition; also recorded: significant tumor growth delay”.
Turning to `CCC(CC)S(=O)(=O)c1ccc(S(=O)(=O)N2CCC[C@@H](C(=O)N3CCC(F)(F)CC3)C2)cc1` [Compound 25, (R)-(4,4-Difluoropiperidin-1-yl)(1-((4-(pentan-3-ylsulfonyl)phenyl)sulfonyl)piperidin-3-yl)methanone], the IC50 is about 10 nM in data set [3] (setting [9]) and under 100 nM in data set [6].
With `O=C([C@@H]1CCCN(S(=O)(=O)c2ccc(S(=O)(=O)C3CCC3)cc2)C1)N1CCC(F)(F)CC1` [Compound 27, (R)-(1-((4-(Cyclobutylsulfonyl)phenyl)sulfonyl)piperidin-3-yl)(4,4-difluoropiperidin-1-yl)methanone], the half-inhibitory concentration (IC50) in data set [3] (setting [9]) was about 10 nM; in data set [6], under 100 nM. For the same molecule, the “NAD+/NADH ratio” value in data set [5] amounted to 3.2 ± 1.3 nM. Moreover, the tumor growth inhibition result in data set [8] (2.5 mg/kg i.p. once daily for 28 days) was “significant tumor growth inhibition”.
Consider `CP(C)(=O)c1ccc(S(=O)(=O)N2CCC[C@@H](C(=O)N3CCC(F)(F)CC3)C2)cc1` [Compound 30, (R)-(4,4-Difluoropiperidin-1-yl)(1-((4-(dimethylphosphoryl)phenyl)sulfonyl)piperidin-3-yl)methanone], for which the “activity (cytotoxicity in pancreatic cancer cells)” value in data set [3] is recorded as “complete loss of activity”.
Still for that read-out and setting: in the case of `CCP(=O)(CC)c1ccc(S(=O)(=O)N2CCC[C@@H](C(=O)N3CCC(F)(F)CC3)C2)cc1` [Compound 31, (R)-(1-((4-(diethylphosphoryl)phenyl)sulfonyl)piperidin-3-yl)(4,4-difluoropiperidin-1-yl)methanone] it was “complete loss of activity”.

Usually IC50 stands for the concentration at which inhibition is half-maximal.
